Experimental data reported in PMC9476207 (ACS Omega, 2022).

Legend:
Test in all cases: NCI-60 single-dose antiproliferative screen
Assay type in all cases: cell-based
NCI/ADR-RES = conditions: Homo sapiens, 48 h, read-out: growth percent
In short: (§1)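 NCI-60 protocol. Lines were grown in RPMI 1640 with 5% FBS and 2 mM L-glutamine, plated and incubated 24 h at 37 °C; time-zero plates were TCA-fixed. The test compound was dissolved in DMSO, diluted in medium with 50 μg/mL gentamicin and given once at a final 10^-5 M (DMSO control) for 48 h. Cells were fixed with cold TCA (1 h, 4 °C) and stained with 0.4% SRB in 1% acetic acid for 10 min. Dye was dissolved in 10 mM Trizma base and read at 515 nm. Growth percent was calculated from time-zero, test and control ODs.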

SF-268 = conditions: Homo sapiens, SF-268, 48 h, read-out: growth percent
In short: as §1

CAKI-1 = conditions: Homo sapiens, CAKI-1, 48 h, read-out: growth percent
In short: as §1

DU-145 = conditions: Homo sapiens, DU-145, 48 h, read-out: growth percent
In short: as §1

MDA-MB-468 = conditions: Homo sapiens, MDA-MB-468, 48 h, read-out: growth percent
In short: as §1

SNB-19 = conditions: Homo sapiens, SNB-19, 48 h, read-out: growth percent
In short: (§2)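 Cells grown in RPMI 1640 with 5% FBS and 2 mM L-glutamine, plated and held 24 h at 37 °C; time-zero plates TCA-fixed. DMSO stocks were diluted in gentamicin-containing medium to a final 10^-5 M, with a DMSO-only control. Exposure 48 h, 5% CO2. Adherent cells TCA-fixed 1 h at 4 °C, stained with 0.4% SRB, solubilised in 10 mM Trizma base, read at 515 nm. Growth percent derived from ODtzero, ODtest and ODctrl.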

HCT-15 = conditions: Homo sapiens, HCT-15, 48 h, read-out: growth percent
In short: as §1

COLO205 = conditions: Homo sapiens, COLO 205, 48 h, read-out: growth percent
In short: as §1

OVCAR-4 = conditions: Homo sapiens, OVCAR-4, 48 h, read-out: growth percent
In short: as §1

UO-31 = conditions: Homo sapiens, UO-31, 48 h, read-out: growth percent
In short: as §2

NCI-H226 = conditions: Homo sapiens, NCI-H226, 48 h, read-out: growth percent
In short: as §1

HS 578T = conditions: Homo sapiens, 48 h, read-out: growth percent
In short: as §1

SK-MEL-5 = conditions: Homo sapiens, SK-MEL-5, 48 h, read-out: growth percent
In short: as §2

NCI-H322M = conditions: Homo sapiens, 48 h, read-out: growth percent
In short: as §1

TK-10 = conditions: Homo sapiens, TK-10, 48 h, read-out: growth percent
In short: as §2

MDA-MB-435 = conditions: Homo sapiens, MDA-MB-435, 48 h, read-out: growth percent
In short: as §1

EKVX = conditions: Homo sapiens, 48 h, read-out: growth percent
In short: as §1

OVCAR-8 = conditions: Homo sapiens, OVCAR-8, 48 h, read-out: growth percent
In short: as §1

HOP-92 = conditions: Homo sapiens, HOP-92, 48 h, read-out: growth percent
In short: as §1

NCI-H460 = conditions: Homo sapiens, NCI-H460, 48 h, read-out: growth percent
In short: as §1

RPMI-8226 = conditions: Homo sapiens, RPMI-8226, 48 h, read-out: growth percent
In short: as §1

786-0 = conditions: Homo sapiens, 786-0, 48 h, read-out: growth percent
In short: as §1

OVCAR-5 = conditions: Homo sapiens, OVCAR-5, 48 h, read-out: growth percent
In short: as §1

RXF 393 = conditions: Homo sapiens, RXF 393, 48 h, read-out: growth percent
In short: as §1

MALME-3M = conditions: Homo sapiens, 48 h, read-out: growth percent
In short: as §1

T-47D = conditions: Homo sapiens, T47D, 48 h, read-out: growth percent
In short: as §2

HOP-62 = conditions: Homo sapiens, HOP-62, 48 h, read-out: growth percent
In short: as §1

LOX IMVI = conditions: Homo sapiens, 48 h, read-out: growth percent
In short: as §1

SK-OV-3 = conditions: Homo sapiens, SK-OV-3, 48 h, read-out: growth percent
In short: as §2

M14 = conditions: Homo sapiens, M14, 48 h, read-out: growth percent
In short: as §1

U251 = conditions: Homo sapiens, U-251, 48 h, read-out: growth percent
In short: as §2

SF-295 = conditions: Homo sapiens, SF-295, 48 h, read-out: growth percent
In short: as §1

SN12C = conditions: Homo sapiens, 48 h, read-out: growth percent
In short: as §2

MOLT-4 = conditions: Homo sapiens, MOLT-4, 48 h, read-out: growth percent
In short: as §1

NCI-H522 = conditions: Homo sapiens, NCI-H522, 48 h, read-out: growth percent
In short: as §1

OVCAR-3 = conditions: Homo sapiens, OVCAR-3, 48 h, read-out: growth percent
In short: as §1

Compound	activity at 10 µM (NCI/ADR-RES)	activity at 10 µM (SF-268)	activity at 10 µM (CAKI-1)	activity at 10 µM (DU-145)	activity at 10 µM (MDA-MB-468)	activity at 10 µM (SNB-19)	activity at 10 µM (HCT-15)	activity at 10 µM (COLO205)	activity at 10 µM (OVCAR-4)	activity at 10 µM (UO-31)	activity at 10 µM (NCI-H226)	activity at 10 µM (HS 578T)	activity at 10 µM (SK-MEL-5)	activity at 10 µM (NCI-H322M)	activity at 10 µM (TK-10)	activity at 10 µM (MDA-MB-435)	activity at 10 µM (EKVX)	activity at 10 µM (OVCAR-8)	activity at 10 µM (HOP-92)	activity at 10 µM (NCI-H460)	other results
COc1cc(CNC(=O)CCCC/C=C/C(C)C)ccc1OCc1cn(-c2ccc(F)cc2)nn1 [14h, (E)-N-(4-((1-(4-Fluorophenyl)-1H-1,2,3-triazol-4-yl)methoxy)-3-methoxybenzyl)-8-methylnon-6-enamide]	70.6%	87.2%	88.4%	96.1%	68.2%	81.3%	89.6%	120%	82.2%	86%	74.2%	77.7%	83.7%	91.8%	103%	98.8%	72.7%	71.5%	66.2%	75.7%	activity at 10 µM (RPMI-8226): 68.4%; activity at 10 µM (786-0): 83.7%; activity at 10 µM (OVCAR-5): 97.6%; activity at 10 µM (RXF 393): 95.3%; activity at 10 µM (MALME-3M): 103%; activity at 10 µM (T-47D): 73.8%; activity at 10 µM (HOP-62): 84.1%; activity at 10 µM (LOX IMVI): 84.2%; activity at 10 µM (SK-OV-3): 86.4%; activity at 10 µM (M14): 94%; activity at 10 µM (U251): 83.9%; activity at 10 µM (SF-295): 90.5%; activity at 10 µM (SN12C): 82.4%; activity at 10 µM (MOLT-4): 82.6%; activity at 10 µM (NCI-H522): 70.2%; activity at 10 µM (OVCAR-3): 96.4%
COc1cc(CNC(=O)CCCC/C=C/C(C)C)ccc1OCc1cn(-c2cccc(Cl)c2)nn1 [14b, (E)-N-(4-((1-(3-Chlorophenyl)-1H-1,2,3-triazol-4-yl)methoxy)-3-methoxybenzyl)-8-methylnon-6-enamide]	76.6%	82.5%	79.6%	95.9%	74.7%	60%	91.3%	102%	67.2%	72.2%	86.5%	74.8%	91.2%	86.2%	106%	98.6%	80.8%	57.2%	62.4%	84.1%	activity at 10 µM (RPMI-8226): 86.3%; activity at 10 µM (786-0): 76.8%; activity at 10 µM (OVCAR-5): 99.8%; activity at 10 µM (RXF 393): 91%; activity at 10 µM (MALME-3M): 98.7%; activity at 10 µM (T-47D): 81.1%; activity at 10 µM (HOP-62): 71.5%; activity at 10 µM (LOX IMVI): 89.4%; activity at 10 µM (SK-OV-3): 78.8%; activity at 10 µM (M14): 94.1%; activity at 10 µM (U251): 69.1%; activity at 10 µM (SF-295): 90.5%; activity at 10 µM (SN12C): 84.2%; activity at 10 µM (MOLT-4): 92.8%; activity at 10 µM (NCI-H522): 69.2%; activity at 10 µM (OVCAR-3): 84.4%
COc1cc(CNC(=O)CCCC/C=C/C(C)C)ccc1OCc1cn(-c2ccc(C)c(C)c2)nn1 [14p, (E)-N-(4-((1-(3,4-Dimethylphenyl)-1H-1,2,3-triazol-4-yl)methoxy)-3-methoxybenzyl)-8-methylnon-6-enamide]	80.6%	94.6%	94.3%	108%	71.8%	95.8%	71.2%	106%	84.9%	75.7%	86.9%	90.7%	81.5%	101%	109%	104%	79.3%	83.3%	80.4%	86.5%	activity at 10 µM (RPMI-8226): 67.3%; activity at 10 µM (786-0): 99.8%; activity at 10 µM (OVCAR-5): 107%; activity at 10 µM (RXF 393): 98.2%; activity at 10 µM (MALME-3M): 107%; activity at 10 µM (T-47D): 73.2%; activity at 10 µM (HOP-62): 97.4%; activity at 10 µM (LOX IMVI): 84.5%; activity at 10 µM (SK-OV-3): 98.6%; activity at 10 µM (M14): 93.5%; activity at 10 µM (U251): 88.3%; activity at 10 µM (SF-295): 88.8%; activity at 10 µM (SN12C): 88.4%; activity at 10 µM (MOLT-4): 78.5%; activity at 10 µM (NCI-H522): 80.7%; activity at 10 µM (OVCAR-3): 100%
